Data as given in ChEMBL document CHEMBL1122004, “alpha-Adrenergic agents. 2. Synthesis and alpha 1-agonist activity of 2-aminotetralins” (J Med Chem, 1982).

What was measured:
[1] = Alpha-1 adrenergic receptor activation causing vasoconstriction in the isolated rabbit ear artery; format: functional, tissue-based; settings: Oryctolagus cuniculus
In short: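 Isolated rabbit ear artery segments with cocaine 2×10^-6 g/mL present throughout to block neuronal uptake. A cumulative norepinephrine curve (10^-8 to 3×10^-6 M) is run first to set the maximum response. After washout, a cumulative test-drug curve is run, stepping concentration once the response is stable. EC50 = concentration giving 50% of the NE maximum.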

[2] = target: Adrenergic receptor alpha-1 (Homo sapiens) (UniProt P35348+P25100+P35368); assay: Dissociation constant for Alpha-1-adrenergic receptor was determined before and after addition of phentolamine; settings: Oryctolagus cuniculus
In short: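 Rabbit ear artery with cocaine 2×10^-6 g/mL. After cumulative NE and test-drug curves and washout, phentolamine 10^-7 M is superfused for 30 min of equilibration. NE and test-drug curves are then repeated. K_B for phentolamine = [phentolamine]/((EC50 with phentolamine / EC50 without) − 1).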

CCNC1CCc2c(OC)ccc(OC)c2C1 (stereo not drawn)
EC50 [1]: 81 nM
Kb [2]: 8 nM

COc1cc2c(cc1OC)CC(N)CC2 (stereo not drawn)
EC50 [1]: > 10000 nM

CCNC1CCc2c(I)ccc(OC)c2C1 (stereo not drawn)
EC50 [1]: 21 nM
Kb [2]: 11 nM

COc1ccc(OC)c2c1CCC(N(C)C)C2 (stereo not drawn)
EC50 [1]: 81 nM
Kb [2]: 15 nM

CCNC1CCc2c(Sc3ccccc3)ccc(OC)c2C1 (stereo not drawn)
EC50 [1]: 700 nM

CCNC1CCc2ccc(OC)c(OC)c2C1 (stereo not drawn)
EC50 [1]: > 10000 nM

COc1cccc2c1CCC(N)C2 (stereo not drawn)
EC50 [1]: 2200 nM
Kb [2]: 7 nM

COc1ccc(SC)c2c1CC(N)CC2 (stereo not drawn)
EC50 [1]: 12 nM
Kb [2]: 5 nM

COc1ccc(OC)c(C(O)C(C)N)c1 (stereo not drawn) [METHOXAMINE]
EC50 [1]: 720 nM
Kb [2]: 11 nM

CCCNC1CCc2c(OC)ccc(OC)c2C1 (stereo not drawn)
EC50 [1]: 1100 nM
Kb [2]: 18 nM

Cc1ccc(C)c2c1CCC(N)C2 (stereo not drawn)
EC50 [1]: 10000 nM

COc1cccc2c1CC(N)CC2 (stereo not drawn)
EC50 [1]: 1700 nM
Kb [2]: 12 nM

NC1CCc2ccccc2C1 (stereo not drawn)
EC50 [1]: > 30000 nM

CCNC1CCc2c(SC)ccc(OC)c2C1 (stereo not drawn)
EC50 [1]: 26 nM

CNC1CCc2c(OC)ccc(OC)c2C1 (stereo not drawn)
EC50 [1]: 86 nM
Kb [2]: 11 nM

COc1ccc(OC)c2c1CCC(N)C2 (stereo not drawn)
EC50 [1]: 120 nM
Kb [2]: 6 nM

CCNC1CCc2c(N)ccc(OC)c2C1 (stereo not drawn)
EC50 [1]: 5300 nM

COc1ccc(SC)c2c1CC(N(C)C)CC2 (stereo not drawn)
EC50 [1]: 14 nM
Kb [2]: 9 nM

CCNC1CCc2c(OC)ccc(SC)c2C1 (stereo not drawn)
EC50 [1]: 140 nM
Kb [2]: 16 nM

COc1ccc(Cl)c2c1CCC(N)C2 (stereo not drawn)
EC50 [1]: 230 nM
Kb [2]: 13 nM

NC[C@H](O)c1ccc(O)c(O)c1 [NOREPINEPHRINE]
EC50 [1]: 150 nM

CCNC1CCc2c(OC)ccc(Cl)c2C1 (stereo not drawn)
EC50 [1]: 64 nM
Kb [2]: 14 nM

CCNC1CCc2c(OC)ccc(I)c2C1 (stereo not drawn)
EC50 [1]: 64 nM
Kb [2]: 12 nM
